ChEMBL document CHEMBL4118208, “Design, synthesis and molecular modeling of new 4-phenylcoumarin derivatives as tubulin polymerization inhibitors targeting MCF-7 breast cancer cells” (Bioorg Med Chem, 2018)
Values after ≈ are worked out from the molar mass of the structure shown.

What was measured:
[1] = system: MCF7; experiment: Growth inhibition of human MCF7 cells at 100 ug/ml after 48 hrs by MTT assay relative to control; assay type: functional; conditions: MCF7, 48 h, read-out: GI
Procedure, shortened: (§1)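 Preliminary screen at 100 µg/mL against MCF-7 and normal BJ-1 cells. Values are % inhibition, given as the mean of 3 replicate samples with standard deviation.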

[2] = system: MCF7; experiment: Growth inhibition of human MCF7 cells after 48 hrs by MTT assay; assay type: functional, cell-based; conditions: MCF7, 48 h
[3] = Growth inhibition of human hTERT-BJ1 cells at 100 ug/ml after 48 hrs by MTT assay relative to control; assay type: cell-based, hTERT-BJ; conditions: read-out: GI; procedure, shortened: as §1
[4] = molecular target: T1, Tubulin beta-5 chain (Homo sapiens, UniProt P07437); experiment: Inhibition of tubulin beta polymerization in human MCF7 cells after 18 to 24 hrs by ELISA based spectrophotometric analysis; assay type: cell-based
T1 sequence (P07437 whole entry): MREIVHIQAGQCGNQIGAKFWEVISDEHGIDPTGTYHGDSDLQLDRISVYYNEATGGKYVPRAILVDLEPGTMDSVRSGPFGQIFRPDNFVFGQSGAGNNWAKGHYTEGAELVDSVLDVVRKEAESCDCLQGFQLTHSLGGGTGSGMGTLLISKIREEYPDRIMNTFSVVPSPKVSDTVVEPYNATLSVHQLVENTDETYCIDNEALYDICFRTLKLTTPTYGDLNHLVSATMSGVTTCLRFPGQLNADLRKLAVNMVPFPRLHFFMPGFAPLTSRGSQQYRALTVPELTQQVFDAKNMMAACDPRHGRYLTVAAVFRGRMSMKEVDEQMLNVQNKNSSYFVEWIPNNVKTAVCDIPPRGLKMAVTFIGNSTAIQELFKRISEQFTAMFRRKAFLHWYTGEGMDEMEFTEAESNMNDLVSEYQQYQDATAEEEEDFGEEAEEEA

[5] = molecular target: T1, Tubulin beta-5 chain; experiment: Potency index, ratio of colchicine IC50 to compound IC50 for tubulin beta polymerization in human MCF7 cells; assay type: cell-based
[6] = system: MCF7; experiment: Induction of apoptosis in human MCF7 cells assessed as increase in caspase 7 levels at 11.1 ug/ml after 24 hrs by ELISA relative to control; assay type: functional
Procedure, shortened: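 Caspase-7 level is measured in MCF-7 cells after treatment at 11.1 µg/mL for 24 h and reported as concentration. Doxorubicin is used as reference.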

[7] = system: MCF7; experiment: Induction of apoptosis in human MCF7 cells assessed as early apoptotic cells at 11.1 ug/ml after 24 hrs by Annexin V-FITC/PI staining based flow cytometry (reference value: 0.18%); assay type: functional
Procedure, shortened: (§2)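 MCF-7 cells treated at 11.1 µg/mL for 24 h, then labelled with annexin V-FITC and propidium iodide. Green (FITC) and red (PI) fluorescence are read by flow cytometry. Early apoptosis is scored as annexin V+/PI−, late as annexin V+/PI+. DMSO serves as negative control.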

[8] = system: MCF7; experiment: Cell cycle arrest in human MCF7 cells assessed as accumulation at G2 phase at 11.1 ug/ml after 24 hrs by PI staining based flow cytometry (reference value: 8.59%); assay type: functional
[9] = system: MCF7; experiment: Cell cycle arrest in human MCF7 cells assessed as accumulation at G2/M phase at 11.1 ug/ml after 24 hrs by PI staining based flow cytometry relative to control; assay type: functional
[10] = system: MCF7; experiment: Induction of apoptosis in human MCF7 cells assessed as late apoptotic cells at 11.1 ug/ml after 24 hrs by Annexin V-FITC/PI staining based flow cytometry (reference value: 0.09%); assay type: functional; procedure, shortened: as §2
[11] = system: MCF7; experiment: Cell cycle arrest in human MCF7 cells assessed as accumulation at pre-G1 phase at 11.1 ug/ml after 24 hrs by PI staining based flow cytometry relative to control; assay type: functional
[12] = system: MCF7; experiment: Cell cycle arrest in human MCF7 cells assessed as apoptotic cells at 11.1 ug/ml after 24 hrs by PI staining based flow cytometry (reference value: 0.64%); assay type: functional
[13] = system: MCF7; experiment: Induction of apoptosis in human MCF7 cells assessed as viable cells at 11.1 ug/ml after 24 hrs by Annexin V-FITC/PI staining based flow cytometry (reference value: 97.24%); assay type: functional; conditions: MCF7, 24 h, read-out: Activity; procedure, shortened: as §2
[14] = system: MCF7; experiment: Cell cycle arrest in human MCF7 cells assessed as accumulation at G1 phase at 11.1 ug/ml after 24 hrs by PI staining based flow cytometry (reference value: 61.31%); assay type: functional
[15] = system: MCF7; experiment: Cell cycle arrest in human MCF7 cells assessed as accumulation at S phase at 11.1 ug/ml after 24 hrs by PI staining based flow cytometry (reference value: 30.1%); assay type: functional
[16] = system: MCF7; experiment: Induction of apoptosis in human MCF7 cells assessed as necrotic cells at 11.1 ug/ml after 24 hrs by Annexin V-FITC/PI staining based flow cytometry (reference value: 0.37%); assay type: functional; procedure, shortened: as §2

Row | IC50 [2] | SMILES | inhibition of growth at 100 µg/mL [1] | other results
1 | 28 mg/L (≈ 58.6 µM) | CCn1c(C)c(C(C)=O)s/c1=N\NC(=O)COc1ccc2c(-c3ccccc3)cc(=O)oc2c1 | > 70% | 
2 | 38.1 mg/L (≈ 88 µM) | O=C(COc1ccc2c(-c3ccccc3)cc(=O)oc2c1)N/N=C/c1ccc(Cl)cc1 | 76.5% | 
3 | 30.6 mg/L (≈ 59.8 µM) | CCOC(=O)C(S/C(=N/NC(=O)COc1ccc2c(-c3ccccc3)cc(=O)oc2c1)NC)C(C)=O (configuration not stated) | > 70% | 
4 | 21.2 mg/L (≈ 37.7 µM) | COc1cc(C2SCC(=O)N2NC(=O)COc2ccc3c(-c4ccccc4)cc(=O)oc3c2)cc(OC)c1OC (configuration not stated) | 86.4% | inhibition at 48 h, 100 ug/ml [3]: 16.8%; IC50 [4]: 6.13 µM
5 | 37 mg/L (≈ 76.5 µM) | CCOC(=O)C(C)S/C(=N/NC(=O)COc1ccc2c(-c3ccccc3)cc(=O)oc2c1)NC (configuration not stated) | > 70% | 
6 | 10.6 mg/L (≈ 21.3 µM) | CCn1c(-c2ccccc2)cs/c1=N\NC(=O)COc1ccc2c(-c3ccccc3)cc(=O)oc2c1 | > 70% | 
7 | 16.7 mg/L (≈ 32.9 µM) | O=C(COc1ccc2c(-c3ccccc3)cc(=O)oc2c1)NN1C(=O)CSC1c1ccc(Cl)cc1 (configuration not stated) | > 70% | inhibition at 48 h, 100 ug/ml [3]: 26.9%; IC50 [4]: 2.89 µM; Ratio IC50 [5]: 2.4
8 | 11.1 mg/L (≈ 22.6 µM) | O=C(COc1ccc2c(-c3ccccc3)cc(=O)oc2c1)NN1C(=O)CSC1c1ccc(F)cc1 (configuration not stated) | > 70% | fold change (FC) [6]: 3.237; Activity [7]: 5.49%; Activity [8]: 43.59%; fold change (FC) [9]: 5; Activity [10]: 10.63%; fold change (FC) [11]: 28.6; Activity [12]: 18.31%; viability at 11.1 µg/mL [13]: 79.8%; Activity [14]: 38.36%; inhibition at 48 h, 100 ug/ml [3]: 13.2%; Activity [15]: 18.05%; IC50 [4]: 9.37 µM; Activity [16]: 2.19%
9 | 42 mg/L (≈ 90.6 µM) | CC(=O)c1s/c(=N\NC(=O)COc2ccc3c(-c4ccccc4)cc(=O)oc3c2)n(C)c1C | > 70% | 
10 | 25.2 mg/L (≈ 81.2 µM) | NNC(=O)COc1ccc2c(-c3ccccc3)cc(=O)oc2c1 | > 70% | 
11 | 42 mg/L (≈ 76.2 µM) | O=C(COc1ccc2c(-c3ccccc3)cc(=O)oc2c1)NN1C(=O)CSC1c1ccc(Br)cc1 (configuration not stated) | > 70% | 

Further lines, the compound ahead of its results:

Row | SMILES | IC50 [2] | inhibition of growth at 100 µg/mL [1] | other results
12 | Cc1cs/c(=N\NC(=O)COc2ccc3c(-c4ccccc4)cc(=O)oc3c2)n1C | 36.9 mg/L (≈ 87.5 µM) | > 70% | 
13 | COc1ccc(/C=N/NC(=O)COc2ccc3c(-c4ccccc4)cc(=O)oc3c2)cc1OC |  | 48.9% | 
14 | COc1ccc(C2SCC(=O)N2NC(=O)COc2ccc3c(-c4ccccc4)cc(=O)oc3c2)cc1OC (configuration not stated) |  | 63.3% | 
15 | CCN/C(=N\NC(=O)COc1ccc2c(-c3ccccc3)cc(=O)oc2c1)SC(C(C)=O)C(=O)OCC (configuration not stated) | 41.9 mg/L (≈ 79.7 µM) | > 70% | 
16 | O=C(COc1ccc2c(-c3ccccc3)cc(=O)oc2c1)N/N=C/c1ccc(F)cc1 |  | 65.5% | 
17 | COc1ccc(/C=N/NC(=O)COc2ccc3c(-c4ccccc4)cc(=O)oc3c2)cc1 |  | 46.3% | 
18 | COc1ccc(C2SCC(=O)N2NC(=O)COc2ccc3c(-c4ccccc4)cc(=O)oc3c2)cc1 (configuration not stated) |  | 64.4% | 
19 | O=C(COc1ccc2c(-c3ccccc3)cc(=O)oc2c1)N/N=C/c1ccc(Br)cc1 |  | 67.8% | 
20 | Cn1c(-c2ccccc2)cs/c1=N\NC(=O)COc1ccc2c(-c3ccccc3)cc(=O)oc2c1 | 9.3 mg/L (≈ 19.2 µM) | > 70% | 
21 | COc1cc(/C=N/NC(=O)COc2ccc3c(-c4ccccc4)cc(=O)oc3c2)cc(OC)c1OC | 4.3 mg/L (≈ 8.8 µM) | 90.7% | 
22 | CCn1c(C)cs/c1=N\NC(=O)COc1ccc2c(-c3ccccc3)cc(=O)oc2c1 | 78 mg/L (≈ 179 µM) | > 70% | 
23 | CCN/C(=N\NC(=O)COc1ccc2c(-c3ccccc3)cc(=O)oc2c1)SC(C)C(=O)OCC (configuration not stated) |  | 67.1% | 
